Assay outcomes: PubChem, several laboratories
Jurkat tox 60K: reduces viability or proliferation of Jurkat cells; Jurkat E6.1 viability, ATP luminescence, 48 h; inhibition, % at 4 µM; 56,000 compounds, 1.2% hits; AID 463;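 active means inhibition above the mean inhibition of all tested compounds plus 3 SD, cut at about 28% in these data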
M1 antag: antagonists of rat M1 muscarinic receptor | CHO-M1 cells, Fluo-4 calcium, ACh EC80 antagonist mode; hits give low values | B-score at 10 µM | 64,000 compounds, 3.4% hits | AID 628;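 active means calcium fluorescence response, raw or row-and-column corrected B-score, differing from the plate sample mean either way at a set confidence level, mostly lower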
D1 allo mod: allosteric modulators of human D1 dopamine receptor | P21728 | HEK293 D1, CRE-luciferase, dopamine EC30 potentiation; actives deviate in either direction | B-score at 10 µM | 58,000 compounds, 5.9% hits | AID 641;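 active means luminescence count or its row- and column-corrected plate score outside the 99.7% band of the plate's sample wells, on either side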
Target sequence (P21728 whole entry, looked up): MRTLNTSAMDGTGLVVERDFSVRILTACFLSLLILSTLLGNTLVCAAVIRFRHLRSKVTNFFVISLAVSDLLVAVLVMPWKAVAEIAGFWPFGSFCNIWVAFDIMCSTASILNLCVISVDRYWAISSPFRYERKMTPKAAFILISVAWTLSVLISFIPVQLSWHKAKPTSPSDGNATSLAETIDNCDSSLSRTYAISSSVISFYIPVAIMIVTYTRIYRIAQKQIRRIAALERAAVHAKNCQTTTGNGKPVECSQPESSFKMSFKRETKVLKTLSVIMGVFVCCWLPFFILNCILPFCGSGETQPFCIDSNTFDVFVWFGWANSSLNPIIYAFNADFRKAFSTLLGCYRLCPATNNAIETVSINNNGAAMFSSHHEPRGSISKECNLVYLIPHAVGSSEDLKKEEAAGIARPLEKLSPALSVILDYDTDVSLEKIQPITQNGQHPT
M1 agonist: agonists of M1 muscarinic receptor; CHO-M1 cells, Fluo-4 calcium fluorescence, agonist mode; hits give high values; B-score at 10 µM; 64,000 compounds, 3% hits; AID 626;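 active means fluorescence rise, raw or as B-score row- and column-corrected plate score, outside the 99.7% band of its plate's samples, either direction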
hDAT+cocaine: human DAT dopamine uptake with cocaine, either direction. 110,000 compounds, 1.3% hits. Q01959. LLC-PK1 hDAT cells, [14C]-dopamine uptake with cocaine IC80; actives deviate in either direction. B-score at 10 µM. AID 449768;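 active means Z score or B-score, a plate-position-corrected score, falls beyond the plate's 99.7% confidence bounds, in either direction; inactive means both scores lie inside the 99.7% bounds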
HEK293 NFkB inh: inhibitors of the PMA/ionomycin-induced NF-kB reporter in HEK293 cells; 62,000 compounds, 0.21% hits; AID 465; HEK-293 NF-kB luciferase reporter, luminescence; inhibition, % at 3 µM;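 active means inhibition above the mean of all tested compounds plus 3 SD, cut at about 40% in these data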
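Signal: luciferase luminescence; Material: HEK-293 cells with stable firefly luciferase reporter driven by four HIV NF-kB elements; Probe or stimulus: PMA with ionomycin; Replication: tested once; Times: 1 h compound pretreatment, then 16 h stimulation at 37 °C, 5% CO2; Benchmarks: DMSO and 10 µM reference inhibitor; Evaluation: per-plate % inhibition versus controls.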
M1 ag confirm: rat M1 muscarinic agonism, confirmation; shares compounds with M1 agonist; CHO-M1 cells, Fluo-4 calcium fluorescence, agonist mode; actives lie on both sides; fluorescence change (max-min) at 10 µM; 1,700 compounds, 19% hits; AID 1488;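 active means fluorescence change differs from the solvent-only DMSO control mean at a set confidence level in both duplicate runs; inconclusive means differs from solvent-only control mean in just one of two runs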;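 further: an EC20 dose of acetylcholine follows compound addition during the same imaging run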
M4 ag counter: counter-screen for M1 agonists: activity at rat M4 receptor | shares compounds with M1 agonist | CHO M4/Gqi5 cells, Fluo-4 calcium fluorescence, agonist mode; actives lie on both sides | fluorescence change (max-min) at 10 µM | 1,700 compounds, 9% hits;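 active means fluorescence change differing from the plate's solvent-only control wells at 99.7% confidence in both duplicates, whether higher or lower; inconclusive means differs from solvent controls in only one of two duplicates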
Numbers stand for hits. The list is not random: actives were taken first. Their share in the collection is about 7.6%.

For COC(=O)c1ccc2c(c1)N(Cc1ccccc1F)C(=O)c1ccccc1S2=O (stereo not drawn) the results were Jurkat tox 60K inactive, M1 antag inactive, D1 allo mod inactive, M1 agonist 4.9, hDAT+cocaine inactive, HEK293 NFkB inh inactive, M1 ag confirm inconclusive and M4 ag counter inactive.
`CCCc1nc(SCC(=O)N2CCCc3ccccc32)c2c(=O)n(C)c(=O)n(C)c2n1` gave Jurkat tox 60K inactive, M1 antag -1.4, M1 agonist 2.9, hDAT+cocaine inactive, HEK293 NFkB inh inactive, M1 ag confirm inconclusive and M4 ag counter inactive.
Screening COc1ccc(CNC(=O)CSc2ncnc3nc[nH]c23)cc1 returned Jurkat tox 60K inactive, M1 antag inactive, D1 allo mod inactive, M1 agonist 31, hDAT+cocaine inactive, HEK293 NFkB inh inactive, M1 ag confirm inconclusive and M4 ag counter inactive.
Cn1c2ccc(Cl)cc2c2nc3ccccc3nc21 was read as Jurkat tox 60K inactive, M1 antag inactive, D1 allo mod inactive, M1 agonist 18, hDAT+cocaine inactive, HEK293 NFkB inh inactive, M1 ag confirm inactive and M4 ag counter inactive.
`Cc1nc2ccccc2c2nc(N)nn12` gave hDAT+cocaine inactive.
Screening CCN(C(=O)COc1cc(=O)n(CC)c2ccccc12)c1cc(Cl)ccc1OC returned Jurkat tox 60K inactive, M1 antag inactive, D1 allo mod inactive, M1 agonist 7.8, hDAT+cocaine inactive, HEK293 NFkB inh inactive, M1 ag confirm inconclusive and M4 ag counter inactive.
COc1ccc(OCC(=O)N2CCN(c3nnc(-c4ccccc4)c4ccccc34)CC2)cc1 was read as Jurkat tox 60K inactive, M1 antag -7, D1 allo mod inactive, M1 agonist 7.32, hDAT+cocaine 2.96, HEK293 NFkB inh inactive, M1 ag confirm inconclusive and M4 ag counter inactive.
Nc1c(C(=O)c2ccccc2)oc2ccc(Br)cc12 was read as Jurkat tox 60K inactive, M1 antag inactive, D1 allo mod inactive, M1 agonist -2.2, hDAT+cocaine inactive, HEK293 NFkB inh inactive, M1 ag confirm inconclusive and M4 ag counter inactive.
Cn1cccc1Cc1nnc(SCC(=O)Nc2ccccc2F)n1CCc1ccccc1 was read as Jurkat tox 60K inactive, M1 antag inactive, D1 allo mod inactive, M1 agonist inactive, hDAT+cocaine inactive and HEK293 NFkB inh inactive.
`CC(=O)c1cc2c(cc1NC(=O)Nc1cccc(Cl)c1)OCCO2` gave Jurkat tox 60K inactive, M1 antag inactive, M1 agonist 19, hDAT+cocaine inactive, HEK293 NFkB inh inactive, M1 ag confirm inactive and M4 ag counter inactive.
`CCn1c(N2CCC(Cc3ccccc3)CC2)nc2c1c(=O)[nH]c(=O)n2C` gave Jurkat tox 60K inactive, M1 antag inactive, D1 allo mod inactive, M1 agonist 5.39, hDAT+cocaine inactive, HEK293 NFkB inh inactive, M1 ag confirm inconclusive and M4 ag counter inactive.
For CCOC(=O)c1ccc(NC(=O)CSc2nnc(COc3ccccc3)n2C)cc1 the results were Jurkat tox 60K inactive, M1 antag inactive, D1 allo mod inactive, M1 agonist inactive, hDAT+cocaine inactive and HEK293 NFkB inh inactive.
`CC1(C)CC[C@]2(C(=O)O)CC[C@]3(C)C(=CC[C@@H]4[C@@]5(C)CC[C@H](O)C(C)(C)[C@@H]5CC[C@]43C)[C@@H]2C1` gave hDAT+cocaine inactive.
CC(C)(C)Sc1ccc(N)nc1 was read as Jurkat tox 60K inactive, M1 antag inactive, D1 allo mod inactive, M1 agonist inactive, hDAT+cocaine inactive and HEK293 NFkB inh inactive.
For N#C/C(C(N)=O)=c1/ccc2c(c1)N1C3=C(CCCC3)CC3CCCCC31N=2 (stereo not drawn) the results were Jurkat tox 60K inactive, M1 antag inactive, D1 allo mod inactive, M1 agonist 5.2, hDAT+cocaine inactive, HEK293 NFkB inh inactive, M1 ag confirm inactive and M4 ag counter inactive.
`Cc1nc(SCC(=O)N2CCC(C(N)=O)CC2)n[nH]1` gave Jurkat tox 60K inactive, M1 antag inactive, D1 allo mod inactive, M1 agonist 3.9, hDAT+cocaine inactive, HEK293 NFkB inh inactive, M1 ag confirm inconclusive and M4 ag counter inactive.
For C[N+](C)(C)C/C=C1/COCO1 the results were Jurkat tox 60K inactive, M1 antag -13, D1 allo mod inactive, M1 agonist 49, hDAT+cocaine inactive, HEK293 NFkB inh inactive, M1 ag confirm 437 and M4 ag counter 178.
CC1C(C#N)=C(N)OC2=C1C(=O)CCC2 (stereo not drawn) was read as Jurkat tox 60K inactive, M1 antag inactive, M1 agonist inactive, hDAT+cocaine inactive and HEK293 NFkB inh inactive.
For CCN1CCN(c2cc(C)c3cc(NC(=O)Cc4ccccc4OC)ccc3n2)CC1 the results were hDAT+cocaine inactive.
COC(=O)c1ccc(NC(=O)Nc2ccc(F)cc2)cc1 was read as Jurkat tox 60K inactive, M1 antag -3.41, D1 allo mod -3.71, M1 agonist 15.3, hDAT+cocaine inactive, HEK293 NFkB inh inactive, M1 ag confirm inactive and M4 ag counter inactive.
`CC(=O)c1cccc(N2C(=NC(=O)C(C)C)SC3CS(=O)(=O)CC32)c1` (stereo not drawn) gave Jurkat tox 60K inactive, M1 antag inactive, D1 allo mod inactive, M1 agonist inactive and HEK293 NFkB inh inactive.
Cc1cc(NC(=O)Cc2ccccc2)nc2c1c(=O)oc1ccccc12 was read as hDAT+cocaine inactive.
Cc1cc(C)nc(SCCS(=O)Cc2ccc(Cl)cc2)n1 (stereo not drawn) was read as Jurkat tox 60K inactive, M1 antag inactive, D1 allo mod inactive, M1 agonist inactive, hDAT+cocaine inactive and HEK293 NFkB inh inactive.
COc1ccc(S(=O)(=O)N(Cc2ccccc2)Cc2nc(-c3ccccc3)no2)cc1 was read as Jurkat tox 60K inactive, M1 antag inactive, D1 allo mod inactive, M1 agonist 23, hDAT+cocaine inactive, HEK293 NFkB inh inactive, M1 ag confirm inactive and M4 ag counter inactive.
N#C/C(=C/c1ccc(N2CCCCCC2)o1)c1ccc(F)cc1 was read as Jurkat tox 60K 99, M1 antag inactive, D1 allo mod inactive, M1 agonist 31, hDAT+cocaine inactive, HEK293 NFkB inh inactive, M1 ag confirm inactive and M4 ag counter inconclusive.
For COCCn1nnnc1C(c1cccc(OC)c1OC)N1CCN(C2CCCCC2)CC1 (stereo not drawn) the results were Jurkat tox 60K inactive, M1 antag inactive, D1 allo mod inactive, M1 agonist 17.8, hDAT+cocaine inactive, HEK293 NFkB inh inactive, M1 ag confirm inconclusive and M4 ag counter inactive.
